Test results from PMC10401071 (Cancer Discovery, 2023).
Where two headings read alike, the source gives them in different places.

Assays:
[1] = assay type: in vivo, human
Procedure, shortened: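 Adults with advanced solid tumours (ECOG 0–1; TP53 wild-type or unknown) received oral test compound on day 1 of 21-day cycles or days 1 and 8 of 28-day cycles, until progression or unacceptable toxicity. Antiemetic prophylaxis followed guidelines. AE incidence and severity were graded per NCI CTCAE v5.0 and summarised descriptively.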

[2] = Phase Ia dose escalation: dose-limiting toxicities; assay type: in vivo, human; conditions: for maximum tolerated dose (MTD): based on DLTs during cycle 1 and BLRM
Procedure, shortened: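 Escalating oral doses, day 1 q21d (10–80 mg) or days 1 and 8 q28d (5–60 mg). DLTs were counted over cycle 1 (21 or 28 days). The MTD was the highest dose with <25% risk of true DLT rate ≥33%, estimated by BLRM with overdose control. The RDE came from a supplementary BLRM on haematologic AEs of interest over the whole treatment period.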

[3] = Pharmacokinetic analysis of blood samples after oral brigimadlin; assay type: in vivo, human; conditions: for AUC(0-inf) / Cmax: oral
Procedure, shortened: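 Oral test compound given to patients with advanced solid tumours, on day 1 of 21-day cycles or days 1 and 8 of 28-day cycles. Cycle 1 blood taken 5 min pre-dose, 1–8 h post-dose on day 1, then once on days 2, 3, 4, 5 and 8. Later cycles: pre-dose and 6 h, day 2, plus days 3 and 8 in cycle 2. Cmax and AUC by noncompartmental analysis.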

Cc1c(C(=O)O)ccc2c3n(nc12)[C@@H]1[C@H](C3)N(CC2CC2)[C@@]2(C(=O)Nc3cc(Cl)ccc32)[C@H]1c1cccc(Cl)c1F [brigimadlin]
TRAE Neutropenia, All grades ([1]; D1D8q4w (n = 25)): 6 (24.0) n (%)
TRAE Neutropenia, Grade ≥3 ([1]; D1D8q4w (n = 25)): 5 (20.0) n (%)
TRAE Thrombocytopenia, Grade ≥3 ([1]; D1D8q4w (n = 25)): 5 (20.0) n (%)
TRAE Vomiting, All grades ([1]; D1D8q4w (n = 25)): 15 (60.0) n (%)
TRAE Vomiting, Grade ≥3 ([1]; D1D8q4w (n = 25)): 1 (4.0) n (%)
patients with nausea leading to dose reduction ([1]; D1q3w): three
patients with thrombocytopenia leading to dose reduction ([1]; D1q3w): four
serious AE neutropenia ([1]; D1q3w): three
serious AE thrombocytopenia ([1]; D1q3w): three
Any AE ([1]; D1q3w (n = 29)): 29 (100.0) n (%)
Any AE (any cause) leading to study drug discontinuation ([1]; D1q3w (n = 29)): 2 (6.9) n (%)
Any AE (any cause) leading to study drug dose reduction ([1]; D1q3w (n = 29)): 11 (37.9) n (%)
Any TRAE ([1]; D1q3w (n = 29)): 27 (93.1) n (%)
Any grade ≥3 AE ([1]; D1q3w (n = 29)): 21 (72.4) n (%)
Any grade ≥3 TRAE ([1]; D1q3w (n = 29)): 17 (58.6) n (%)
Serious AEs (any cause) ([1]; D1q3w (n = 29)): 9 (31.0) n (%)
TRAE Alopecia, All grades ([1]; D1q3w (n = 29)): 6 (20.7) n (%)
TRAE Alopecia, Grade ≥3 ([1]; D1q3w (n = 29)): 0 n (%)
TRAE Anemia, All grades ([1]; D1q3w (n = 29)): 12 (41.4) n (%)
TRAE Anemia, Grade ≥3 ([1]; D1q3w (n = 29)): 3 (10.3) n (%)
TRAE Decreased appetite, All grades ([1]; D1q3w (n = 29)): 10 (34.5) n (%)
TRAE Decreased appetite, Grade ≥3 ([1]; D1q3w (n = 29)): 0 n (%)
TRAE Decreased lymphocyte count, All grades ([1]; D1q3w (n = 29)): 5 (17.2) n (%)
TRAE Decreased lymphocyte count, Grade ≥3 ([1]; D1q3w (n = 29)): 3 (10.3) n (%)
TRAE Decreased weight, All grades ([1]; D1q3w (n = 29)): 3 (10.3) n (%)
TRAE Decreased weight, Grade ≥3 ([1]; D1q3w (n = 29)): 0 n (%)
TRAE Decreased white blood cell count, All grades ([1]; D1q3w (n = 29)): 9 (31.0) n (%)
TRAE Decreased white blood cell count, Grade ≥3 ([1]; D1q3w (n = 29)): 5 (17.2) n (%)
TRAE Diarrhea, All grades ([1]; D1q3w (n = 29)): 8 (27.6) n (%)
TRAE Diarrhea, Grade ≥3 ([1]; D1q3w (n = 29)): 0 n (%)
TRAE Dysgeusia, All grades ([1]; D1q3w (n = 29)): 5 (17.2) n (%)
TRAE Dysgeusia, Grade ≥3 ([1]; D1q3w (n = 29)): 0 n (%)
TRAE Fatigue, All grades ([1]; D1q3w (n = 29)): 15 (51.7) n (%)
TRAE Fatigue, Grade ≥3 ([1]; D1q3w (n = 29)): 1 (3.4) n (%)
TRAE Gastroesophageal reflux disease, All grades ([1]; D1q3w (n = 29)): 2 (6.9) n (%)
TRAE Gastroesophageal reflux disease, Grade ≥3 ([1]; D1q3w (n = 29)): 0 n (%)
TRAE Increased alanine aminotransferase, All grades ([1]; D1q3w (n = 29)): 3 (10.3) n (%)
TRAE Increased alanine aminotransferase, Grade ≥3 ([1]; D1q3w (n = 29)): 0 n (%)
TRAE Increased aspartate aminotransferase, All grades ([1]; D1q3w (n = 29)): 4 (13.8) n (%)
TRAE Increased aspartate aminotransferase, Grade ≥3 ([1]; D1q3w (n = 29)): 0 n (%)
TRAE Nausea, All grades ([1]; D1q3w (n = 29)): 21 (72.4) n (%)
TRAE Nausea, Grade ≥3 ([1]; D1q3w (n = 29)): 4 (13.8) n (%)
TRAE Neutropenia, Grade ≥3 ([1]; D1q3w (n = 29)): 8 (27.6) n (%)
TRAE Thrombocytopenia, All grades ([1]; D1q3w (n = 29)): 15 (51.7) n (%)
TRAE Thrombocytopenia, Grade ≥3 ([1]; D1q3w (n = 29)): 9 (31.0) n (%)
TRAE Vomiting, All grades ([1]; D1q3w (n = 29)): 13 (44.8) n (%)
TRAE Vomiting, Grade ≥3 ([1]; D1q3w (n = 29)): 0 n (%)
TRAE neutropenia grade 3 ([1]; all 54 patients): 9.3%
TRAE neutropenia grade 4 ([1]; all 54 patients): 14.8%
TRAE thrombocytopenia grade 3 ([1]; all 54 patients): 13.0%
TRAE thrombocytopenia grade 4 ([1]; all 54 patients): 13.0%
grade ≥3 TRAE neutropenia ([1]; all 54 patients): 24.1%
grade ≥3 TRAE thrombocytopenia ([1]; all 54 patients): 25.9%
patients with a grade ≥3 AE ([1]; all 54 patients): 61.1%
patients with a serious AE ([1]; all 54 patients): 33.3%
patients with grade ≥3 TRAEs ([1]; all 54 patients): 46.3%
patients with investigator-reported TRAEs ([1]; all 54 patients): 92.6%
TRAE nausea ([1]; all 54 patients, all grades): 74.1%
TRAE vomiting ([1]; all 54 patients, all grades): 51.9%
treatment discontinuation due to a hematologic TRAE ([1]; both treatment arms): no patient discontinued treatment with brigimadlin due to a hematologic TRAE
treatment discontinuation due to a DLT in cycle 1 ([2]; D1D8q4w arm): no patient discontinued treatment due to a DLT in cycle 1
patients with DLTs during the MTD evaluation period (cycle 1) ([2]; D1D8q4w arm, 5 to 60 mg): Three
maximum tolerated dose (MTD) ([2]; D1D8q4w): 45 mg
treatment discontinuation due to a DLT in cycle 1 ([2]; D1q3w arm): No patient discontinued treatment due to a DLT in cycle 1
patients with DLTs during the MTD evaluation period (cycle 1) ([2]; D1q3w arm, 10 to 80 mg): Five
maximum tolerated dose (MTD) ([2]; D1q3w): 60 mg
patients with DLTs after the MTD evaluation period ([2]; both arms): Seven
recommended dose for expansion (RDE) for phase Ib ([2]; q3w, supplementary BLRM analysis of AEs of interest over entire treatment period): 45 mg
dose linearity of plasma exposure (Cmax and AUC0-inf) ([3]; after the first dose, both arms, dose range 5 to 80 mg): no significant deviation from linearity
dose linearity of plasma exposure (Cmax and AUC0-inf) ([3]; dose range 10 to 60 mg): no significant deviation from linearity
AUC(0-inf) ([3]; human, plasma, 60 mg): 121 µM·h
Cmax ([3]; human, plasma, 60 mg): 2.48 µM
AUC(0-inf) ([3]; human, plasma, 80 mg): 339 µM·h
Cmax ([3]; human, plasma, 80 mg): 4.8 µM
half-life ([3]; human, plasma, po, half-life, patients, as summarised in Discussion): 1800 to 3600 min
